In ChEMBL document CHEMBL1821649, “Synthesis, characterization of some benzazoles bearing pyridine moiety: search for novel anticancer agents” (2011):

Legend:
Assay type in all cases: functional
[1] = test system: NCI-H522; test: Antitumor activity against human NCI-H522 cells after 48 hrs by SRB assay; details: NCI-H522, 48 h
Method in brief: (§1)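 NCI-60 human tumour cell panel run under the National Cancer Institute Drug Evaluation Branch protocol. Compounds passing a single-dose prescreen were retested on all lines at five 10-fold dilutions. Growth was expressed as percent growth of treated cells. Response parameters were GI50 (molar concentration giving 50% growth inhibition), TGI (total growth inhibition) and LC50 (median lethal concentration).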

[2] = test system: NCI-H23; test: Antitumor activity against human NCI-H23 cells after 48 hrs by SRB assay; details: NCI-H23, 48 h; method in brief: as §1
[3] = test system: A498; test: Antitumor activity against human A498 cells after 48 hrs by SRB assay; details: A498, 48 h; for CC50: read-out: LC50 (the source's name); method in brief: as §1
[4] = test system: NCI/ADR-RES; test: Antitumor activity against human NCI/ADR-RES cells after 48 hrs by SRB assay; details: for CC50: read-out: LC50 (the source's name); method in brief: as §1
[5] = test system: HOP-92; test: Antitumor activity against human HOP92 cells after 48 hrs by SRB assay; details: HOP-92, 48 h; method in brief: as §1
[6] = test system: SNB-75; test: Antitumor activity against human SNB75 cells after 48 hrs by SRB assay; details: SNB-75, 48 h; method in brief: as §1
[7] = test system: RXF 393; test: Antitumor activity against human RXF393 cells after 48 hrs by SRB assay; details: RXF 393, 48 h; for CC50: read-out: LC50 (the source's name); method in brief: as §1
[8] = test system: SN12C; test: Antitumor activity against human SN12C cells after 48 hrs by SRB assay; details: for CC50: read-out: LC50 (the source's name); method in brief: as §1
[9] = test system: LOX IMVI; test: Antitumor activity against human LOXIMVI cells after 48 hrs by SRB assay; details: for CC50: read-out: LC50 (the source's name); method in brief: as §1
[10] = test system: EKVX; test: Antitumor activity against human EKVX cells after 48 hrs by SRB assay; details: for CC50: read-out: LC50 (the source's name); method in brief: as §1
[11] = test system: NCI-H226; test: Antitumor activity against human NCI-H226 cells after 48 hrs by SRB assay; details: NCI-H226, 48 h; for CC50: read-out: LC50 (the source's name); method in brief: as §1
[12] = test system: SNB-19; test: Antitumor activity against human SNB19 cells after 48 hrs by SRB assay; details: SNB-19, 48 h; method in brief: as §1
[13] = test system: MDA-MB-468; test: Antitumor activity against human MDA-MB-468 cells after 48 hrs by SRB assay; details: MDA-MB-468, 48 h; for CC50: read-out: LC50 (the source's name); method in brief: as §1
[14] = test system: NCI-H460; test: Antitumor activity against human NCI-H460 cells after 48 hrs by SRB assay; details: NCI-H460, 48 h; method in brief: as §1
[15] = test system: OVCAR-4; test: Antitumor activity against human OVCAR4 cells after 48 hrs by SRB assay; details: OVCAR-4, 48 h; for CC50: read-out: LC50 (the source's name); method in brief: as §1
[16] = test system: KM12; test: Antitumor activity against human KM12 cells after 48 hrs by SRB assay; details: KM12, 48 h; for CC50: read-out: LC50 (the source's name); method in brief: as §1
[17] = test system: SK-MEL-5; test: Antitumor activity against human SK-MEL-5 cells after 48 hrs by SRB assay; details: SK-MEL-5, 48 h; method in brief: as §1
[18] = test system: NCI-H322M; test: Antitumor activity against human NCI-H322M cells after 48 hrs by SRB assay; details: for CC50: read-out: LC50 (the source's name); method in brief: as §1
[19] = test system: MCF7; test: Antitumor activity against human MCF7 cells after 48 hrs by SRB assay; details: MCF7, 48 h; for CC50: read-out: LC50 (the source's name); method in brief: as §1
[20] = test system: BT-549; test: Antitumor activity against human BT549 cells after 48 hrs by SRB assay; details: BT-549, 48 h; for CC50: read-out: LC50 (the source's name); method in brief: as §1
[21] = test system: SW-620; test: Antitumor activity against human SW620 cells after 48 hrs by SRB assay; details: SW-620, 48 h; for CC50: read-out: LC50 (the source's name)
Method in brief: (§2)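 NCI-60 human cancer cell line panel run under the NCI Drug Evaluation Branch protocol. Compounds were first screened at a single dose. Those meeting preset inhibition thresholds were retested at five 10-fold dilutions. Output was percent growth of treated cells, given as % growth inhibition. GI50, TGI and LC50 values were derived from the five-dose data.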

[22] = test system: HCT-15; test: Antitumor activity against human HCT15 cells after 48 hrs by SRB assay; details: HCT-15, 48 h; for CC50: read-out: LC50 (the source's name); method in brief: as §1
[23] = test system: T47D; test: Antitumor activity against human T47D cells after 48 hrs by SRB assay; details: for CC50: read-out: LC50 (the source's name); method in brief: as §2
[24] = Antitumor activity against human […] cells after 48 hrs by SRB assay; details: for CC50: read-out: LC50 (the source's name); method in brief: as §1
[25] = test system: MDA-MB-435; test: Antitumor activity against human MDA-MB-435 cells after 48 hrs by SRB assay; details: MDA-MB-435, 48 h; method in brief: as §1
[26] = Antitumor activity against human Hs 578T cells after 48 hrs by SRB assay; details: for CC50: read-out: LC50 (the source's name); method in brief: as §1
[27] = test system: Malme-3M; test: Antitumor activity against human MALME-3M cells after 48 hrs by SRB assay; method in brief: as §1
[28] = test system: HT-29; test: Antitumor activity against human HT-29 cells after 48 hrs by SRB assay; details: HT-29, 48 h; for CC50: read-out: LC50 (the source's name); method in brief: as §1
[29] = test system: MOLT-4; test: Antitumor activity against human MOLT4 cells after 48 hrs by SRB assay; details: MOLT-4, 48 h; method in brief: as §1
[30] = test system: OVCAR-3; test: Antitumor activity against human OVCAR3 cells after 48 hrs by SRB assay; details: OVCAR-3, 48 h; for CC50: read-out: LC50 (the source's name); method in brief: as §1
[31] = test system: IGROV-1; test: Antitumor activity against human IGROV1 cells after 48 hrs by SRB assay; details: IGROV-1, 48 h; method in brief: as §1

## COc1ccc(-c2c(C#N)cnc(N)c2-c2nc3cc(C)c(C)cc3[nH]2)cc1
[1]
  LC50: > 100 µM
[2]
  GI50: 5.37 µM
  LC50: > 100 µM
  TGI: 33.3 µM
[3]
  GI50: 10.7 µM
  TGI: 63.6 µM
  CC50: > 100 µM
[4]
  GI50: 6.84 µM
  TGI: > 100 µM
  CC50: > 100 µM
[5]
  GI50: 2.65 µM
  LC50: > 100 µM
  TGI: 16.3 µM
[6]
  GI50: 2.36 µM
  LC50: 32.4 µM
  TGI: 8.19 µM
[7]
  GI50: 6.68 µM
  TGI: 20.4 µM
  CC50: 54.1 µM
[8]
  GI50: 25.4 µM
  TGI: > 100 µM
  CC50: > 100 µM
[9]
  GI50: 5.74 µM
  TGI: > 100 µM
  CC50: > 100 µM
[10]
  GI50: 15.8 µM
  TGI: > 100 µM
  CC50: > 100 µM
[11]
  GI50: 16.4 µM
  TGI: > 100 µM
  CC50: > 100 µM
[12]
  GI50: 7.06 µM
  LC50 (median lethal concentration): > 100 µM
  TGI: 57.1 µM
[13]
  GI50: 6.22 µM
  TGI: 23.1 µM
  CC50: 68 µM
[14]
  GI50: 18.1 µM
  LC50 (median lethal concentration): > 100 µM
  TGI: > 100 µM
[15]
  GI50: 22.5 µM
  TGI: > 100 µM
  CC50: > 100 µM
[16]
  GI50: 3.47 µM
  TGI: > 100 µM
  CC50: > 100 µM
[17]
  GI50: 8.78 µM
  LC50: > 100 µM
  TGI: > 100 µM
[18]
  GI50: 15.5 µM
  TGI: > 100 µM
  CC50: > 100 µM
[19]
  GI50: 6.34 µM
  TGI: > 100 µM
  CC50: > 100 µM
[20]
  GI50: 30.6 µM
  TGI: > 100 µM
  CC50: > 100 µM
[21]
  GI50: 6.76 µM
  TGI: > 100 µM
  CC50: > 100 µM
[22]
  GI50: 5.81 µM
  TGI: > 100 µM
  CC50: > 100 µM
[23]
  GI50: 15.4 µM
  TGI: > 100 µM
  CC50: > 100 µM
[24]
  GI50: 9.8 µM
  TGI: 65.7 µM
  CC50: > 100 µM
[25]
  GI50: 1.95 µM
  LC50 (median lethal concentration): 100 µM
  TGI: 5.39 µM
[26]
  GI50: 5.87 µM
  TGI: > 100 µM
  CC50: > 100 µM
[27]
  GI50: 6 µM
  LC50: > 100 µM
  TGI: 48.3 µM
[28]
  GI50: 4.79 µM
  TGI: > 100 µM
  CC50: > 100 µM
[29]
  GI50: > 100 µM
  LC50: > 100 µM
  TGI: > 100 µM
[30]
  GI50: 14.8 µM
  TGI: 30.4 µM
  CC50: 62.2 µM
[31]
  GI50: 16 µM
  LC50: > 100 µM
  TGI: > 100 µM

## Cc1cc2nc(-c3c(N)ncc(C#N)c3-c3ccc(Cl)cc3)[nH]c2cc1C
[1]
  GI50: 4.07 µM
  LC50: 96.5 µM
  TGI: 27.9 µM
[2]
  GI50: 8.1 µM
  LC50: 99.7 µM
  TGI: 30.7 µM
[3]
  GI50: 11.8 µM
  TGI: 59.2 µM
  CC50: > 100 µM
[4]
  GI50: 15.7 µM
  TGI: > 100 µM
  CC50: > 100 µM
[5]
  GI50: 0.275 µM
  LC50: 44.2 µM
  TGI: 5.23 µM
[6]
  GI50: 12.9 µM
  LC50: 81.3 µM
  TGI: 32.4 µM
[7]
  GI50: 3.18 µM
  TGI: 13.7 µM
  CC50: 42.6 µM
[8]
  GI50: 31 µM
  TGI: > 100 µM
  CC50: > 100 µM
[9]
  GI50: 5.83 µM
  TGI: 26 µM
  CC50: 80.7 µM
[10]
  GI50: 14.4 µM
  TGI: 76.7 µM
  CC50: > 100 µM
[11]
  GI50: 15 µM
  TGI: 46.3 µM
  CC50: 100 µM
[12]
  GI50: 19.5 µM
  LC50 (median lethal concentration): > 100 µM
  TGI: 75.6 µM
[13]
  GI50: 12.4 µM
  TGI: 51.5 µM
  CC50: > 100 µM
[14]
  GI50: 3.04 µM
  LC50 (median lethal concentration): > 100 µM
  TGI: > 100 µM
[15]
  GI50: 4.4 µM
  TGI: 25.4 µM
  CC50: > 100 µM
[16]
  GI50: 14.8 µM
  TGI: > 100 µM
  CC50: > 100 µM
[17]
  GI50: 10 µM
  LC50: > 100 µM
  TGI: 33.4 µM
[18]
  GI50: 27.7 µM
  TGI: > 100 µM
  CC50: > 100 µM
[19]
  GI50: 9.34 µM
  TGI: > 100 µM
  CC50: > 100 µM
[20]
  GI50: 37.6 µM
  TGI: > 100 µM
  CC50: > 100 µM
[21]
  GI50: 32.4 µM
  TGI: > 100 µM
  CC50: > 100 µM
[22]
  GI50: 30.6 µM
  TGI: > 100 µM
  CC50: > 100 µM
[23]
  GI50: 4.63 µM
  TGI: > 100 µM
  CC50: > 100 µM
[24]
  GI50: 19.8 µM
  TGI: 84.2 µM
  CC50: > 100 µM
[25]
  GI50: 2.62 µM
  LC50 (median lethal concentration): > 100 µM
  TGI: > 100 µM
[26]
  GI50: 12 µM
  TGI: > 100 µM
  CC50: > 100 µM
[27]
  GI50: 14.5 µM
  LC50: > 100 µM
  TGI: 78.8 µM
[28]
  GI50: 6.06 µM
  TGI: > 100 µM
  CC50: > 100 µM
[29]
  GI50: 100 µM
  LC50: > 100 µM
  TGI: > 100 µM
[30]
  GI50: 13.9 µM
  TGI: 76 µM
  CC50: > 100 µM
[31]
  GI50: 18.7 µM
  LC50: > 100 µM
  TGI: > 100 µM
